Measured values gathered from unrelated publications.
Protocols differ between the studies behind these lines.
BCKDK: Branched-chain alpha-ketoacid dehydrogenase kinase (BCKDK, Homo sapiens, UniProt O14874)
murD: UDP-N-acetylmuramoylalanine--D-glutamate ligase (murD, Escherichia coli K-12, UniProt P14900)
ABCB1: ATP-dependent translocase ABCB1 (ABCB1, Homo sapiens, UniProt P08183)
PDE8A: High affinity cAMP-specific and IBMX-insensitive 3',5'-cyclic phosphodiesterase 8A (PDE8A, Homo sapiens, UniProt O60658)
PTPN7: Tyrosine-protein phosphatase non-receptor type 7 (PTPN7, Homo sapiens, UniProt P35236)
OPRM1: Mu-type opioid receptor (OPRM1, Homo sapiens, UniProt P35372)
ALOX5: Polyunsaturated fatty acid 5-lipoxygenase (ALOX5, Homo sapiens, UniProt P09917)
YES1: Tyrosine-protein kinase Yes (YES1, Homo sapiens, UniProt P07947)
KAT2B: Histone acetyltransferase KAT2B (KAT2B, Homo sapiens, UniProt Q92831)
HDAC1: Histone deacetylase 1 (HDAC1, Homo sapiens, UniProt Q13547)

SMILES	target	assay	system	setting	IC50
CCCC[C@@H](C(=O)N[C@@H](CC(=O)O)C(=O)N(C)[C@@H](Cc1ccccc1)C(N)=O)N(C)C(=O)[C@H](Cc1c[nH]c2ccccc12)NC(=O)CNC(=O)[C@H](Cc1ccc(O)cc1)NC(=O)[C@H](C)NC(=O)[C@@H](CCC(=O)O)NC(=O)CN1CCN(CC(=O)O)CCN(CC(=O)O)CCN(CC(=O)O)CC1	Gastrin/cholecystokinin type B receptor (Rattus norvegicus, UniProt P30553)	ligand displacement, radioligand			0.00453 µM
CCCc1nc2c(n1Cc1ccc(-c3ccccc3-c3nnn[nH]3)cc1)C(=O)CCCC2	BCKDK	enzyme activity, inhibitor			0.68 µM
C[C@@H]1CCO[C@H]2Cn3cc(C(=O)NCc4ccc(F)cc4F)c(=O)c(O)c3C(=O)N12	Multidrug and toxin extrusion protein 2 (SLC47A2, Homo sapiens, UniProt Q86VL8)	transporter uptake, inhibitor, radiometric	HEK293	5 min, pH 8.5	24.8 µM
O=[N+]([O-])c1ccc(S(=O)(=O)Oc2ccccc2C=NNS(=O)(=O)c2ccc3ccccc3c2)cc1	murD	enzyme activity, inhibitor, absorbance			74 µM
CCn1ncc2c1-c1cnc(N)c(c1)O[C@H](C)c1cc(F)ccc1-c1nn(C)nc1C2	Ephrin type-A receptor 6 (EPHA6, Homo sapiens, UniProt Q9UF33)	enzyme activity, inhibitor, radiometric			0.116 µM
CC1=CC[C@H]2[C@@H]([C@@H]1CC[C@H]1[C@]3(C)CC[C@H](O)C(C)(C)O[C@H]3CC[C@]1(C)O)C(C)(C)CC[C@]2(C)O	ABCB1	transporter efflux, inhibitor, fluorescence	KB-V1	10 min	50 to 100 µM
O=C1NC(=O)/C(=C/c2ccc(OCCNc3nc4c(cnn4C4CCCC4)c(=O)[nH]3)c(F)c2)S1	PDE8A	enzyme activity, inhibitor			0.199 µM
COC(=O)[C@]1(O)C[C@@H](O)[C@@H](O)[C@H](OC(=O)/C=C/c2ccc(O)c(O)c2)C1	Histone deacetylase 8 (HDAC8, Homo sapiens, UniProt Q9BY41)	enzyme activity, inhibitor			8.22 µM
O=C(O)c1cc(O)c2c(c1)[C@H]([C@H]1c3cc(C(=O)O)cc(O)c3C(=O)c3c(O[C@@H]4O[C@H](CO)[C@@H](O)[C@H](O)[C@H]4O)cccc31)c1cccc(O[C@@H]3O[C@H](CO)[C@@H](O)[C@H](O)[C@H]3O)c1C2=O	PTPN7	enzyme activity, inhibitor, fluorescence			1 µM
CCOCc1nc(O)c(-c2nnc(Cc3ccc(Cl)cn3)o2)c(O)c1-c1c(OC)cccc1OC	OPRM1	ligand displacement, radioligand			> 30 µM
CCCCCc1cc(O)c(C/C=C(\C)CCC=C(C)C)c(O)c1	ALOX5	enzyme activity in cells, inhibitor			2 µM
CCCc1nc(C(C)(C)O)c(C(=O)O)n1Cc1ccc(-c2ccccc2-c2nnn[nH]2)cc1	BCKDK	enzyme activity, inhibitor			198 µM
Cc1ccc(-c2cc(-c3ccc(-c4ccc(C(=O)O)cc4)[nH]3)nc3c(C(C)C)cccc23)cc1	Retinoic acid receptor beta (RARB, Homo sapiens, UniProt P10826)	reporter gene, antagonist			> 3.3 µM
O=C(Nc1ccccc1C=NNS(=O)(=O)c1ccc2ccccc2c1)c1ccc([N+](=O)[O-])cc1	murD	enzyme activity, inhibitor, absorbance			43 µM
Cc1nccc2c1c(=O)n(C)c1cc(OC[C@@H](N)CC(C)C)c(C#N)cc21	OPRM1	cell-free assay			> 30 µM
C=CC(=O)Nc1cc(Nc2nccc(Nc3cc(Cl)c(F)cc3C(C)(C)O)n2)c(OC)cc1N1CC[C@@H](N(C)C)C1	YES1	enzyme activity, inhibitor		with preincubation	2.9 µM
CCCc1nc2c(C)cc(-c3nc4ccccc4n3C)cc2n1Cc1ccc(-c2ccccc2C(=O)O)cc1	BCKDK	enzyme activity, inhibitor			> 300 µM

SMILES	target	assay	system	setting	IC50
CNC(=O)c1cc2c(Oc3ccc(NC(=O)C4(C(=O)Nc5ccc(F)cc5)CC4)cc3)ccnc2cc1OC	Tyrosine-protein kinase Srms (SRMS, Homo sapiens, UniProt Q9H3Y6)	enzyme activity, inhibitor, radiometric			0.01 µM
O=C1c2ccccc2-c2cccc3cccc1c23	PTPN7	enzyme activity, inhibitor, fluorescence			35 µM
CC/C=C\C/C=C\C/C=C\C/C=C\C/C=C\CCCC(=O)O	DNA polymerase (POLA1, Bos taurus, UniProt A0AAA9TD94)	enzyme activity, inhibitor			32.1 µM
CCCCc1nc(C)c(CC(=S)N(C)C)c(=O)n1Cc1ccc(-c2ccccc2-c2nnn[nH]2)cc1	BCKDK	enzyme activity, inhibitor			51.9 µM
CCCCCCCc1ccc(CCc2cccc(O)c2C(=O)O)cc1	KAT2B	enzyme activity, inhibitor, radiometric			> 200 µM
COc1ccc(S(=O)(=O)ON=C2C=C(C)C(=O)C(C)=C2)cc1	KAT2B	enzyme activity, inhibitor, radiometric			34.7 µM
O=C(O)C(=O)CC(=O)c1cccc(N(Cc2ccccc2)Cc2ccccc2)c1	PTPN7	enzyme activity, inhibitor, absorbance		pH 7	87 µM
CCCC[C@H](NC(=O)[C@H](C)c1c(C)[nH]c2ccc(O)cc12)c1ncc(-c2cc3ccccc3nc2OC)[nH]1	HDAC1	enzyme activity, inhibitor			0.04 µM
COc1ccc(C2=NN(C3CCCCCC3)C(=O)[C@@H]3CC=CC[C@H]23)cc1-c1ccc(C(N)=O)cc1 (relative stereo)	PDE8A	enzyme activity, inhibitor			> 10 µM
CN1CCN(c2ccc(Nc3ncc4cc(C#N)c(=O)n(C5CCCC5)c4n3)cc2)CC1	TGF-beta receptor type-2 (TGFBR2, Homo sapiens, UniProt P37173)	enzyme activity, inhibitor			0.123 µM
C=C(C)[C@@H]1CCC(C)=C[C@H]1c1c(O)cc(CCCCC)cc1O	ALOX5	enzyme activity in cells, inhibitor			> 10 µM
O=C(Nc1ccc(C=NNS(=O)(=O)c2ccc3ccccc3c2)cc1)c1ccccc1[N+](=O)[O-]	murD	enzyme activity, inhibitor, absorbance			45 µM
CC[C@H](C)[C@H](NC(C)=O)C(=O)N[C@@H](CCC(=O)O)C(=O)N[C@H](C(=O)N[C@H](C=O)CC(=O)O)[C@@H](C)O	Caspase-5 (CASP5, Homo sapiens, UniProt P51878)	enzyme activity, inhibitor			0.00644 µM
CCN(CC)CCNC(=O)c1c(C)[nH]c(/C=C2\C(=O)Nc3ccc(F)cc32)c1C	ABCB1	transporter efflux, inhibitor	LLC-PK1	1 h	6.7 µM
O=C(NO)c1ccc(NC(=O)C2(c3ccccc3)CCCC2)c(F)c1	HDAC1	enzyme activity, inhibitor			0.181 µM
C=C(C)[C@@H]1CCC(C)=C[C@H]1c1c(O)cc(CCC)cc1O	ALOX5	enzyme activity in cells, inhibitor			7.6 µM
Cc1cnc(-c2ccc(-c3ccc(NC(=O)Nc4c(F)cc(F)cc4F)cc3F)c3c2C(=O)NC3)[nH]1	YES1	enzyme activity, inhibitor			0.0045 µM
